Measured values published in ChEMBL document CHEMBL5137066, “Discovery of BLU-945, a Reversible, Potent, and Wild-Type-Sparing Next-Generation EGFR Mutant Inhibitor for Treatment-Resistant Non-Small-Cell Lung Cancer” (J Med Chem, 2022).
Calls of active or inactive are those of the source. The calls are words filed in the database; no cut-off is given here.

Experiments:
[1] = biological target: T1, Epidermal growth factor receptor (Homo sapiens, UniProt P00533); assay: Inhibition of N-terminal GST tagged recombinant wild type human EGFR expressed in baculovirus infected Sf9 insect cells expression system using 5-FAM-EEPLYINSFPAKKK-CONH peptide as substrate preincubated for 10 mins followed by peptide substrate addition in presence of ATP
T1 sequence (P00533 whole entry): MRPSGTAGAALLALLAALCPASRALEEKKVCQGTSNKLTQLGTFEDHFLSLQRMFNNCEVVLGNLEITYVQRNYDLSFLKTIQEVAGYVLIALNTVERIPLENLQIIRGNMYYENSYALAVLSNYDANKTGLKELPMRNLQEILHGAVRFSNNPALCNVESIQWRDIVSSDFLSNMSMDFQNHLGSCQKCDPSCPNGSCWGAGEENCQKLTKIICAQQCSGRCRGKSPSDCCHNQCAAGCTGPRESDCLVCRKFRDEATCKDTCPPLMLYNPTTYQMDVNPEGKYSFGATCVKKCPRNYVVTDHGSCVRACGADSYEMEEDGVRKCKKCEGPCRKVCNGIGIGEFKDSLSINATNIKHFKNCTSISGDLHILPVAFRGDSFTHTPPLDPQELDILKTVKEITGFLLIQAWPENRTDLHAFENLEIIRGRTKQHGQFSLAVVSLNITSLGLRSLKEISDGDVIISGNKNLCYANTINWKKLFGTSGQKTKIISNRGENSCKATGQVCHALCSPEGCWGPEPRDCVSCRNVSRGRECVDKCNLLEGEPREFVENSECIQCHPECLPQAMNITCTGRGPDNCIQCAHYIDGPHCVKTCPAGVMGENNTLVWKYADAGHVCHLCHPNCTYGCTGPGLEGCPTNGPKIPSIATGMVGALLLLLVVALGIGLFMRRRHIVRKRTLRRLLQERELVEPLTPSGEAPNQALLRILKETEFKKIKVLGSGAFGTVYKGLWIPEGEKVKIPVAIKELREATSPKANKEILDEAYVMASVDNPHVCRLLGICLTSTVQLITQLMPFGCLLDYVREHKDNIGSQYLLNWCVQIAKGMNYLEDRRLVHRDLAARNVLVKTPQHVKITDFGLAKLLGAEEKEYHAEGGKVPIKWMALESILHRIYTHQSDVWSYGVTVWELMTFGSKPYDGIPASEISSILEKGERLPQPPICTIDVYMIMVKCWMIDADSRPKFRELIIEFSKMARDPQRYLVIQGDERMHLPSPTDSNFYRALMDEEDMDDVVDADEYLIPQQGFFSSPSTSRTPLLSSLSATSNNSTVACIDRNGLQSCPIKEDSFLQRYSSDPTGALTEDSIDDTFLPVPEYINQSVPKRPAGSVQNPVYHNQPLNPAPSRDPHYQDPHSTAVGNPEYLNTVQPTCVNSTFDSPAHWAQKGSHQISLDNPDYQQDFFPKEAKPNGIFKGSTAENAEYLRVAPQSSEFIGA

[2] = biological target: T2, Epidermal growth factor receptor (Homo sapiens, UniProt P00533, L858R/T790M); assay: Inhibition of EGF stimulated EGFR L858R/T790M double mutant phosphorylation in human NCI-H1975 cells preincubated for 4 to 5 hrs followed by EGF stimulation for 10 mins by AlphaLISA method; type: cell-based
T2 sequence (P00533 25-1210 T790M/L858R limits assumed): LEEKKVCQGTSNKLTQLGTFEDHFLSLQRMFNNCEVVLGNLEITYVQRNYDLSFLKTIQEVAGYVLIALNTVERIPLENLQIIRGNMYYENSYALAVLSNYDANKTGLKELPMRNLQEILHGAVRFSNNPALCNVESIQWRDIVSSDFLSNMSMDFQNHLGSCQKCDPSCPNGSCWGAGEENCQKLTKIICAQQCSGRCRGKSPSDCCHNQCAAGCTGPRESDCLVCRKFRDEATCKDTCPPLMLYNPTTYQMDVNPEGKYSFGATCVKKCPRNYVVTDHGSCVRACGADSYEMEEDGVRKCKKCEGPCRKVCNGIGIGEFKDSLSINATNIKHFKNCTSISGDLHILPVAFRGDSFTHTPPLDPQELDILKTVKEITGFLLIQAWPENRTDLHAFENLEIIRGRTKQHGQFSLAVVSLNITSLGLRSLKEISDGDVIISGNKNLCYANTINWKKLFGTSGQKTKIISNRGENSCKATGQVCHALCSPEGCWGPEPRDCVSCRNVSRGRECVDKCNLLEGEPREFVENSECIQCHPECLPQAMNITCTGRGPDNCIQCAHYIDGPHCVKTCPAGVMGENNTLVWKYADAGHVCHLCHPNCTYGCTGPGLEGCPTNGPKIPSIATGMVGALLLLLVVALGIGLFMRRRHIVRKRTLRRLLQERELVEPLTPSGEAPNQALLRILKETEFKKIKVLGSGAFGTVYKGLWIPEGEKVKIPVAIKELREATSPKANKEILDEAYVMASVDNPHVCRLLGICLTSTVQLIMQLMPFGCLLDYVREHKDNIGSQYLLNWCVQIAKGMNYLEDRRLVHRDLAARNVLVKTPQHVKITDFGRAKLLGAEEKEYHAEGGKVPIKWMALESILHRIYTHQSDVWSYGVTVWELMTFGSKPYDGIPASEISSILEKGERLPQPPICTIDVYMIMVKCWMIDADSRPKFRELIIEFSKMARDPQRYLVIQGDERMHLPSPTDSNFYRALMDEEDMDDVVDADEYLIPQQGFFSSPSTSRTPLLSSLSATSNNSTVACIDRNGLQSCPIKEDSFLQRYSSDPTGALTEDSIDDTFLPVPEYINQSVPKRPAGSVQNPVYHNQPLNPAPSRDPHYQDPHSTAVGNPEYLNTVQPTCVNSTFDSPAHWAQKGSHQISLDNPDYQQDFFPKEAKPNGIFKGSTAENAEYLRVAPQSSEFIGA

[3] = Unbound clearance in cynomolgus monkey assessed as clearance/free fraction ratio at 0.5 mg/kg, iv; type: ADME, organism-based, Macaca fascicularis; conditions: in vivo
Summary of the method: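 Cynomolgus monkey, 0.5 mg/kg IV bolus in 5% DMSO/5% kolliphor HS 15/90% saline. Unbound clearance = in vivo plasma clearance divided by the free fraction. Free fraction comes from plasma protein binding measured by ultracentrifugation.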

[4] = Intrinsic clearance in cynomolgus monkey liver microsomes in presence of NADPH; type: ADME, Macaca fascicularis, Microsome
Summary of the method: (§1)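 Intrinsic clearance measured in isolated liver microsomes of each species with NADPH, expressed in μL/min/mg.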

[5] = Clearance in cynomolgus monkey at 0.5 mg/kg,iv; type: ADME, organism-based, Macaca fascicularis; conditions: in vivo
Summary of the method: (§2)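 Cynomolgus monkeys given a single IV bolus of 0.5 mg/kg in 5% DMSO + 5% kolliphor HS 15 + 90% saline. Clearance is plasma clearance after the bolus.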

[6] = biological target: T1, Epidermal growth factor receptor; assay: Inhibition of wild type EGFR in human A-431 cells preincubated for 4 to 5 hrs followed by EGF stimulation for 10 mins by AlphaLISA method; type: cell-based
[7] = Apparent permeability across apical to basolateral side in MDCK-MDR1 cells; type: ADME, cell-based, Canis lupus familiaris; conditions: dog
[8] = biological target: T2, Epidermal growth factor receptor; assay: Inhibition of N-terminal GST tagged recombinant human EGFR L858R/T790M (669 to end residues) double mutant expressed in baculovirus infected Sf9 insect cells expression system using 5-FAM-EEPLYINSFPAKKK-CONH peptide as substrate preincubated for 10 mins followed by peptide substrate addition in presence of ATP
[9] = Inhibition of N-terminal GST tagged recombinant human EGFR L858R/T790M/C790S (668 to end residues) triple mutant expressed in baculovirus infected Sf9 insect cells using 5-FAM-EEPLYINSFPAKKK-CONH peptide as substrate preincubated for 10 mins followed by peptide substrate addition in presence of ATP
[10] = Intrinsic clearance in human hepatocytes assessed per million cells; type: ADME, cell-based, Hepatocyte
Summary of the method: (§3)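 Intrinsic clearance measured in isolated hepatocytes of each species, expressed in μL/min/million cells.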

[11] = Half life in cynomolgus monkey at 0.5 mg/kg, iv; type: ADME, organism-based, Macaca fascicularis; conditions: in vivo; summary of the method: as §2
[12] = Efflux ratio of apparent permeability in MDCK-MDR1 cells; type: ADME, cell-based, Canis lupus familiaris; conditions: dog
[13] = Intrinsic clearance in cynomolgus monkey hepatocytes assessed per million cells; type: ADME, cell-based, Macaca fascicularis, Hepatocyte; summary of the method: as §3
[14] = Intrinsic clearance in human liver microsomes in presence of NADPH; type: ADME, Microsome; summary of the method: as §1
[15] = Plasma protein binding in dog assessed as unbound fraction by ultracentrifugation method; type: ADME, cell-free, Canis lupus familiaris
Summary of the method: (§4)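 Plasma protein binding determined by ultracentrifugation, reported as the unbound fraction.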

NCI-H1975 [16] = assay: Antitumor activity against human NCI-H1975 cells xenografted in BALB/c mouse assessed as reduction in tumor volume at 30 mg/kg, po bid administered via oral gavage for 14 days; type: functional, organism-based; conditions: time 14.0 day
Summary of the method: (§5)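 Female BALB/c nude mice, 6–8 weeks old, inoculated s.c. in right flank with 5 × 10^6 NCI-H1975 cells in PBS:Matrigel 1:1. Randomized and dosed by oral gavage BID once mean tumor volume reached ~155 mm3. Tumor size and body weight measured every second day. Volume = 0.5ab2 (a, b long and short diameters). Plasma taken 2, 6, 12 h after the last dose for LC-MS/MS.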

[17] = Oral bioavailability in cynomolgus monkey at […], iv; type: ADME, organism-based, Macaca fascicularis; conditions: in vivo, dose 2.5 mg/kg
[18] = Plasma clearance in Sprague-Dawley rat at 1 mg/kg, iv; type: ADME, organism-based
Summary of the method: (§6)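 Sprague–Dawley rats (n = 3), single IV bolus of 1 mg/kg in 10% DMSO, 10% solutol, 80% of a 20% HP-β-CD solution (in water or in saline, depending on compound). Clearance is plasma clearance after the IV bolus.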

[19] = Thermodynamic solubility of the compound at pH 1.5; type: physicochemical; conditions: buffer
[20] = tested on: Ba/F3 EGFR-T790M/C797S/L858R; assay: Antitumor activity against mouse Ba/F3 EGFR-T790M/C797S/L858R cells implanted in NOD SCID mouse assessed as reduction in tumor volume at 100 mg/kg, po bid administered via oral gavage for 14 days; type: functional, organism-based; conditions: time 14.0 day
[21] = Oral bioavailability in Sprague-Dawley rat at […]; type: ADME, organism-based; conditions: in vivo, dose 2.5 mg/kg
[22] = Volume of distribution at steady state in Sprague-Dawley rat at 1 mg/kg, iv; type: ADME, organism-based; conditions: in vivo, read-out: Vdss
[23] = Plasma clearance in beagle dog at 0.5 mg/kg, iv; type: ADME, organism-based, Canis lupus familiaris
Summary of the method: (§7)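 Beagle dogs, single IV dose of 0.5 mg/kg in 5% DMSO + 5% kolliphor HS 15 + 90% saline. Clearance is plasma clearance.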

[24] = Toxicity in BALB/c nude mouse xenografted with human NCI-H1975 cells assessed as effect on body weight at 25 mg/kg , po qd administered via oral gavage for 14 days; type: organism-based; conditions: in vivo, 336 h, time 14 day
Summary of the method: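 Female BALB/c nude mice, 6–8 weeks old, bearing s.c. right-flank NCI-H1975 xenografts (5 × 10^6 cells in PBS:Matrigel 1:1). Once-daily oral gavage began at mean tumor volume ~155 mm3. Body weight and tumor size recorded every second day.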

[25] = Toxicity in BALB/c nude mouse xenografted with human NCI-H1975 cells assessed as effect on body weight at 100 mg/kg , po bid administered via oral gavage for 14 days; type: organism-based; conditions: in vivo, 336 h, time 14 day; summary of the method: as §5
[26] = Toxicity in BALB/c nude mouse xenografted with human NCI-H1975 cells assessed as effect on body weight at 30 mg/kg, po bid administered via oral gavage for 14 days; type: organism-based; conditions: in vivo, 336 h, time 14 day; summary of the method: as §5
[27] = Half life in Sprague-Dawley rat at 1 mg/kg, iv; type: ADME, organism-based; conditions: in vivo; summary of the method: as §6
[28] = Volume of distribution at steady state in Beagle dog at 0.5 mg/kg, iv; type: ADME, organism-based, Canis lupus familiaris; conditions: in vivo, read-out: Vdss
[29] = tested on: Ba/F3 EGFR-Del19/T790M/C797S; assay: Antitumor activity against osimertinib-resistant mouse Ba/F3 EGFR-Del19/T790M/C797S cells implanted in NOD SCID mouse assessed as reduction in tumor volume at 100 mg/kg , po bid administered via oral gavage for 14 days; type: functional, organism-based; conditions: time 14.0 day
[30] = Plasma protein binding in cynomolgus monkey assessed as unbound fraction by ultracentrifugation method; type: ADME, cell-free, Macaca fascicularis; summary of the method: as §4
[31] = Half life in beagle dog at 0.5 mg/kg, iv; type: ADME, organism-based, Canis lupus familiaris; conditions: in vivo; summary of the method: as §7
[32] = Plasma clearance in cynomolgus monkey at 0.5 mg/kg, iv; type: ADME, organism-based, Macaca fascicularis; summary of the method: as §2
NCI-H1975 [33] = assay: Antitumor activity against human NCI-H1975 cells xenografted in BALB/c mouse assessed as reduction in tumor volume at 100 mg/kg , po bid administered via oral gavage for 14 days; type: functional, organism-based; conditions: time 14.0 day; summary of the method: as §5
[34] = Oral bioavailability in Beagle dog at […], iv; type: ADME, organism-based, Canis lupus familiaris; conditions: in vivo, dose 2.5 mg/kg
NSCLC = type: functional, organism-based; conditions: Homo sapiens, dose 75-100 mg/kg, route po, time 56.0 day
[35] = Plasma protein binding in rat assessed as unbound fraction by ultracentrifugation method; type: ADME, cell-free; summary of the method: as §4
[36] = Lipophilicity, logD of compound at pH 7.4; type: physicochemical; conditions: buffer
[37] = Plasma protein binding in human assessed as unbound fraction by ultracentrifugation method; type: ADME, cell-free; summary of the method: as §4
[38] = Thermodynamic solubility of the compound at pH 6.5; type: physicochemical; conditions: buffer
[39] = Volume of distribution at steady state in cynomolgus monkey at 0.5 mg/kg, iv; type: ADME, organism-based, Macaca fascicularis; conditions: in vivo, read-out: Vdss
[40] = Oral bioavailability in Sprague-Dawley rat at 5 mg/kg; type: ADME, organism-based; conditions: in vivo
Summary of the method: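 Sprague–Dawley rats (n = 3) received 1 mg/kg IV and 5 mg/kg PO. IV vehicle was 10% DMSO/10% solutol/80% (20% HP-β-CD). PO vehicle was a suspension in 20% solutol in 0.5% MC in water, or a solution matching the IV vehicle, depending on compound.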

[41] = Intrinsic clearance in dog liver microsomes in presence of NADPH; type: ADME, Canis lupus familiaris, Microsome; summary of the method: as §1
[42] = Intrinsic clearance in rat hepatocytes assessed per million cells; type: ADME, cell-based, Hepatocyte; summary of the method: as §3
[43] = Intrinsic clearance in dog hepatocytes assessed per million cells; type: ADME, cell-based, Canis lupus familiaris, Hepatocyte; summary of the method: as §3
[44] = Clearance in Sprague-Dawley rat at 1 mg/kg, iv; type: ADME, organism-based; conditions: in vivo; summary of the method: as §6
[45] = Intrinsic clearance in rat liver microsomes in presence of NADPH; type: ADME, Microsome; summary of the method: as §1

## CC(C)c1ccc(N2C[C@H](CS(C)(=O)=O)[C@H]2C)c2cnc(Nc3ccnc(N4CC[C@@](C)(O)[C@@H](F)C4)n3)cc12
[1]
  IC50: 1090 nM
[2]
  IC50: 3.8 nM
[3]
  Ratio: 170
[4]
  CLH: 23 µL/min/mg
[5]
  clearance: 8.8 mL/min/kg
[6]
  IC50: 1210 nM
[7]
  Papp: 5 10^-6 cm/s
[8]
  IC50: 0.4 nM
[9]
  IC50: 0.5 nM
[10]
  CLH: 3.2 µL/min
[11]
  half-life: 4.8 h
[12]
  efflux ratio: 3
[13]
  CLH: 1.5 uL/min/10^6 cells
[14]
  CLH: 5.1 µL/min/mg

## CO[C@@H]1CCN(c2nccc(Nc3cc4c(C(C)C)ccc(N5C[C@H](CS(C)(=O)=O)[C@H]5C)c4cn3)n2)C[C@@H]1F [TIGOZERTINIB]
[15]
  Fu: 1.4%
NCI-H1975 [16]
  Activity: Active
[17]
  F: 33%
[18]
  clearance: 32.4 mL/min/kg
[19]
  Therm_solubility: 11000 µg/mL
[20]
  Activity: Active
[21]
  F: 48%
[22]
  Vd: 2.3 L/kg
[23]
  clearance: 13.7 mL/min/kg
[4]
  CLH: 109 µL/min/mg
[24]
  Activity: Non-Toxic
[25]
  Activity: Non-Toxic
[26]
  Activity: Non-Toxic
[5]
  clearance: 4.9 mL/min/kg
[27]
  half-life: 1.3 h
[28]
  Vd: 3.9 L/kg
[29]
  Activity: Active
[30]
  Fu: 3.5%
[7]
  Papp: 8 10^-6 cm/s
[31]
  half-life: 4.9 h
[32]
  clearance: 4.9 mL/min/kg
NCI-H1975 [33]
  Activity: Active
[34]
  F: 49%
NSCLC
  Activity: Active
[35]
  Fu: 0.9%
[36]
  logD: 3.8
[37]
  Fu: 1.1%
[38]
  Therm_solubility: 10 µg/mL
[10]
  CLH: 23 µL/min
[11]
  half-life: 3.5 h
[39]
  Vd: 1.6 L/kg
[14]
  CLH: 89 µL/min/mg

## CO[C@@H]1[C@H](O)CN(c2nccc(Nc3cc4c(C(C)C)ccc(N5C[C@H](CS(C)(=O)=O)[C@H]5C)c4cn3)n2)CC1(F)F
[1]
  IC50: 810 nM
[2]
  IC50: 2.6 nM
[3]
  Ratio: 294
[4]
  CLH: 25 µL/min/mg
[5]
  clearance: 9.1 mL/min/kg
[6]
  IC50: 191 nM
[7]
  Papp: 8 10^-6 cm/s
[8]
  IC50: 0.7 nM
[10]
  CLH: 16 µL/min
[11]
  half-life: 4.5 h
[12]
  efflux ratio: 2
[13]
  CLH: 49 uL/min/10^6 cells
[14]
  CLH: 19 µL/min/mg

## CC(C)c1ccc(N2C[C@H](CS(C)(=O)=O)[C@H]2C)c2cnc(Nc3ccnc(N4CC[C@@H](O)[C@@](C)(F)C4)n3)cc12
[4]
  CLH: 55 µL/min/mg
[5]
  clearance: 31.8 mL/min/kg
[27]
  half-life: 1.3 h
[7]
  Papp: 9 10^-6 cm/s
[40]
  F: 50%
[41]
  CLH: 20 µL/min/mg
[42]
  CLH: 33 µL/min
[10]
  CLH: 41 µL/min
[43]
  CLH: 21 µL/min
[11]
  half-life: 2.9 h
[44]
  clearance: 25 mL/min/kg
[45]
  CLH: 43 µL/min/mg
[14]
  CLH: 7.2 µL/min/mg
